Non-standard residues stand in square brackets, D forms with d. Residues, ends and D or L forms follow the SMILES beside them. ξ: configuration not given here. *: point of attachment. Tyr(3,5-I2) = N[C@@H](Cc1cc(I)c(O)c(I)c1)C(=O)O; Bip = N[C@@H](Cc1ccc(-c2ccccc2)cc1)C(=O)O; Tyr(3-I) = N[C@@H](Cc1ccc(O)c(I)c1)C(=O)O; Dip = N[C@H](C(=O)O)C(c1ccccc1)c1ccccc1; 1Nal = N[C@@H](Cc1cccc2ccccc12)C(=O)O; 2Nal = N[C@@H](Cc1ccc2ccccc2c1)C(=O)O; Cha = N[C@@H](CC1CCCCC1)C(=O)O; OCH2CH2Ph = c1ccc(CCO*)cc1; ξαMeS = CC(N)(CO)C(=O)O; X3 = c1ccc(CCCCO*)cc1; NHBn = c1ccc(CN*)cc1; OBn = c1ccc(CO*)cc1; X2 = CCCCO*
Target: T1, Myosin light chain kinase, smooth muscle (Gallus gallus, UniProt P11799)
T1 sequence (P11799 whole entry): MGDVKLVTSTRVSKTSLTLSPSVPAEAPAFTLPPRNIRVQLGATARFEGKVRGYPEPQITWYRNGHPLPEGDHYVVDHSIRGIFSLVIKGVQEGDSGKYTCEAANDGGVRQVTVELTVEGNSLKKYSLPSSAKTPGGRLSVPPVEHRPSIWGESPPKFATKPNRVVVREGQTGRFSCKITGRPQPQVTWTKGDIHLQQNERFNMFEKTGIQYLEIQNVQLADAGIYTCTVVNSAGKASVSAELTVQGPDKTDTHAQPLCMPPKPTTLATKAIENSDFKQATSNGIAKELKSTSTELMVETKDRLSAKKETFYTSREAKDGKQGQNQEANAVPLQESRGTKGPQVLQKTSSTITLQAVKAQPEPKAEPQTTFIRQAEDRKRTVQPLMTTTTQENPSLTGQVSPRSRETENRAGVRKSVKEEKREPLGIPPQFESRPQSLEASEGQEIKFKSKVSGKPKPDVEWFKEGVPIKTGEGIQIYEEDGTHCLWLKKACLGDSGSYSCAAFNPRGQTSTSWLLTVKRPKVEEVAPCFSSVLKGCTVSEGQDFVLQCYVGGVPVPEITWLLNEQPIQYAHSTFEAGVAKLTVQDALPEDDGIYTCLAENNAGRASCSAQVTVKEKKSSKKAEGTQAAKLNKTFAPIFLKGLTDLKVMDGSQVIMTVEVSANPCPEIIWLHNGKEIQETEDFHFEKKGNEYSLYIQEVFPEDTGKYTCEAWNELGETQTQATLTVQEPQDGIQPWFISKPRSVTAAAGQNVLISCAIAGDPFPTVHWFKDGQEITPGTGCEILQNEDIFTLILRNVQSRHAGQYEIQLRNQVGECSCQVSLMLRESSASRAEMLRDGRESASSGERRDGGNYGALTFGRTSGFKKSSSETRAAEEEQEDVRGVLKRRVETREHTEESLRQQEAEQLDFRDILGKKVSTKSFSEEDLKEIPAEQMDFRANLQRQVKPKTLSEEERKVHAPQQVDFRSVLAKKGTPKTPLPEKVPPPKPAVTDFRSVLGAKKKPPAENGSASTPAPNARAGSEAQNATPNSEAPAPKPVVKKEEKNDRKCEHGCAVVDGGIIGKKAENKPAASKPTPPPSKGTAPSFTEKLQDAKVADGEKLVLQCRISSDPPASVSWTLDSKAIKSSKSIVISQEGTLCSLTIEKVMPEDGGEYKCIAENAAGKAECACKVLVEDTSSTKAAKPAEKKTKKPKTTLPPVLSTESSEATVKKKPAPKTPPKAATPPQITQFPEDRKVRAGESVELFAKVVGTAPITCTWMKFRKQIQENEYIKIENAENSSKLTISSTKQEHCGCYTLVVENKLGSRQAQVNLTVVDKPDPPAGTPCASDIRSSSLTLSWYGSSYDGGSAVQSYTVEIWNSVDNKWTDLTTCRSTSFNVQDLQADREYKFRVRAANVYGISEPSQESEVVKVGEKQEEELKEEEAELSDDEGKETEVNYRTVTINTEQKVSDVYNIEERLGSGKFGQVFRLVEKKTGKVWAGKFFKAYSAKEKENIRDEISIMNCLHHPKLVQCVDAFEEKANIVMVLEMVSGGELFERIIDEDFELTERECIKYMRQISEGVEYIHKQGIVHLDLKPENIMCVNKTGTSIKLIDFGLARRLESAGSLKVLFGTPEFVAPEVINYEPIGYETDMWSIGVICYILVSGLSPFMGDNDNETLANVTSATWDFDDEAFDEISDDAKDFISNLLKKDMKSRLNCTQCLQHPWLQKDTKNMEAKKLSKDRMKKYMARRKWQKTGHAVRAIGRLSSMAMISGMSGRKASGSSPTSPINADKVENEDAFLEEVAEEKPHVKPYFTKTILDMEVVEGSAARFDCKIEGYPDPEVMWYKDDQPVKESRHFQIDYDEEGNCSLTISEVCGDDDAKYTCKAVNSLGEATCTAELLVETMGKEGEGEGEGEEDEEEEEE
Assay: Inhibition of calmodulin-independent form of myosin light chain kinase isolated from chicken gizzard.
Outline: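 Chicken gizzard MLCK made calmodulin-independent by limited trypsin digestion. It was started with ATP and stopped with HCl. Phosphate in substrate was counted on phosphocellulose filters. IC50 was read graphically from duplicates at four concentrations and reported as the mean, or as % inhibition at one concentration.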

Structure (SMILES) | IC50
CC(C)[C@H](NC(=O)[C@H](CC(N)=O)NC(=O)[C@@H](N)CO)C(=O)N[C@H](/C=C/[C@@H](C)COCc1ccccc1)Cc1ccccc1 | 23 µM
CC(C)[C@H](NC(=O)[C@H](CC(N)=O)NC(=O)[C@@H](N)CO)C(=O)N[C@@H](Cc1ccc(-c2ccccc2)cc1)C(=O)N[C@@H](C)C(=O)OCc1ccccc1 (H-SNV[Bip]A-OBn) | 5 µM
CCCCOC(=O)[C@H](C)NC(=O)[C@H](Cc1ccccc1)NC(=O)[C@@H](NC(=O)[C@H](CC(N)=O)NC(=O)[C@@H](N)CO)C(C)C (H-SNVFA-X2) | 185 µM
CC(C)[C@@H](CN[C@@H](Cc1ccccc1)C(=O)N[C@@H](C)C(=O)OCc1ccccc1)NC(=O)[C@H](CC(N)=O)NC(=O)[C@@H](N)CO | 262 µM
CC(C)[C@H](NC(=O)[C@H](CC(N)=O)NC(=O)[C@@H](N)CO)C(=O)N[C@@H](Cc1cccc2ccccc12)C(=O)N[C@@H](C)C(=O)OCc1ccccc1 (H-SNV[1Nal]A-OBn) | 2 µM
CC(C)[C@H](NC(=O)[C@H](CC(N)=O)NC(=O)[C@@H](N)CO)C(=O)N[C@H](CCCCc1ccccc1)Cc1ccccc1 | 12 µM
CC(C)[C@H](NC(=O)[C@@H](NC(=O)[C@@H](N)CO)C(C)C)C(=O)N[C@@H](Cc1ccccc1)C(=O)N[C@@H](C)C(=O)OCc1ccccc1 (H-SVVFA-OBn) | 24 µM
CC(C)[C@H](NC(=O)[C@H](C)NC(=O)[C@@H](N)CO)C(=O)N[C@@H](Cc1ccccc1)C(=O)N[C@@H](C)C(=O)OCc1ccccc1 (H-SAVFA-OBn) | 18 µM
CC(C)[C@H](/C=C/[C@H](CC(N)=O)NC(=O)[C@@H](N)CO)C(=O)N[C@@H](Cc1ccccc1)C(=O)N[C@@H](C)C(=O)NCc1ccccc1 | 278 µM
CC(C)[C@H](NC(=O)[C@H](CC(N)=O)NC(=O)[C@@H](N)CO)C(=O)N[C@H](/C=C/C=C/c1ccccc1)Cc1ccccc1 | 3.9 µM
CC(C)[C@@H](/C=C/[C@@H](Cc1ccccc1)C(=O)N[C@@H](C)C(=O)OCc1ccccc1)NC(=O)[C@H](CC(N)=O)NC(=O)[C@@H](N)CO | 36 µM
CC(C)[C@H](NC(=O)[C@H](CC(N)=O)NC(=O)[C@@H](N)CO)C(=O)N[C@H](/C=C\[C@@H](C)COCc1ccccc1)Cc1ccccc1 | 17 µM
CC(C)[C@H](NC(=O)[C@H](CC(N)=O)NC(=O)[C@@H](N)CO)C(=O)N[C@H](/C=C/C(CCCc1ccccc1)CCCc1ccccc1)Cc1ccccc1 | 0.6 µM

The remaining lines, values ahead:

IC50 | Structure (SMILES)
186 µM | CC(C)[C@@H](NC(=O)[C@@H](CC(N)=O)NC(=O)[C@@H](N)CO)C(=O)N[C@@H](Cc1ccccc1)C(=O)N[C@@H](C)C(=O)OCc1ccccc1
64 µM | CC(C)[C@H](NC(=O)[C@H](CC(N)=O)NC(=O)[C@@H](N)CO)C(=O)N[C@@H](Cc1ccccc1)C(=O)N[C@H](C)C(=O)OCc1ccccc1
12 µM | CC(C)[C@H](NC(=O)[C@H](CC(N)=O)NC(=O)[C@H](N)CO)C(=O)N[C@@H](Cc1ccccc1)C(=O)N[C@@H](C)C(=O)OCc1ccccc1
16 µM | CC(C)[C@H](NC(=O)[C@H](CC(N)=O)NC(=O)[C@@H](N)CO)C(=O)N[C@@H](Cc1ccccc1)C(=O)N[C@@H](C)C(=O)NCc1ccccc1 (H-SNVFA-NHBn)
190 µM | C[C@H](NC(=O)[C@H](Cc1ccccc1)NC(=O)[C@@H](NC(=O)[C@H](CC(N)=O)NC(=O)[C@@H](N)CO)[C@@H](C)O)C(=O)OCc1ccccc1 (H-SNTFA-OBn)
75 µM | CC(C)[C@H](NC(=O)[C@H](CC(N)=O)NC(=O)[C@@H](N)CO)C(=O)N[C@H](Cc1ccccc1)C(=O)N[C@@H](C)C(=O)OCc1ccccc1
50 µM | CC(C)[C@H](NC(=O)[C@H](CC(N)=O)NC(=O)[C@@H](N)CO)C(=O)N[C@@H](Cc1ccccc1)C(=O)N[C@@H](C)C(=O)OCCc1ccccc1 (H-SNVFA-OCH2CH2Ph)

Target: T1, Myosin light chain kinase, smooth muscle
Assay: Inhibition of native form of chicken MLCK (myosin light chain kinase)
Outline: (§1)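 Native calmodulin-dependent gizzard MLCK, over 95% homogeneous, with 200 nM calmodulin, 1 mM EGTA and about 200 μM excess free Ca2+. Started with ATP and stopped with HCl; phosphocellulose filter counting. Graphical IC50 from duplicates at four concentrations, or % inhibition at a single concentration.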

Structure (SMILES) | IC50
CC(C)[C@H](NC(=O)[C@H](CC(N)=O)NC(=O)[C@@H](N)CO)C(=O)N[C@@H](CC1CCCCC1)C(=O)N[C@@H](C)C(=O)OCc1ccccc1 (H-SNV[Cha]A-OBn) | 12 µM
CC(C)[C@H](NC(=O)[C@H](CC(N)=O)NC(=O)[C@@H](N)CO)C(=O)N[C@@H](Cc1ccc(O)c(I)c1)C(=O)N[C@@H](C)C(=O)OCc1ccccc1 (H-SNV[Tyr(3-I)]A-OBn) | 1 µM
CC(C)[C@H](NC(=O)CNC(=O)[C@@H](N)CO)C(=O)N[C@@H](Cc1ccccc1)C(=O)N[C@@H](C)C(=O)OCc1ccccc1 (H-SGVFA-OBn) | 450 µM
CC(C)[C@H](NC(=O)[C@H](CC(N)=O)NC(=O)[C@@H](N)CO)C(=O)N[C@@H](Cc1ccc(-c2ccccc2)cc1)C(=O)N[C@@H](C)C(=O)OCc1ccccc1 (H-SNV[Bip]A-OBn) | 1 µM
C[C@H](NC(=O)[C@H](Cc1ccccc1)NC(=O)[C@H](Cc1ccccc1)NC(=O)[C@H](CC(N)=O)NC(=O)[C@@H](N)CO)C(=O)OCc1ccccc1 (H-SNFFA-OBn) | 50 µM
CC(C)[C@H](NC(=O)[C@H](CC(N)=O)NC(=O)[C@@H](N)CO)C(=O)N[C@@H](Cc1cccc2ccccc12)C(=O)N[C@@H](C)C(=O)OCc1ccccc1 (H-SNV[1Nal]A-OBn) | 2 µM
CC(C)[C@H](NC(=O)[C@H](CC(N)=O)NC(=O)[C@@H](N)CO)C(=O)N[C@@H](Cc1ccc(O)cc1)C(=O)N[C@@H](C)C(=O)OCc1ccccc1 (H-SNVYA-OBn) | 45 µM
CC(C)[C@H](NC(=O)[C@H](CC(N)=O)NC(=O)[C@@H](N)CO)C(=O)N[C@H](C(=O)N[C@@H](C)C(=O)OCc1ccccc1)C(c1ccccc1)c1ccccc1 (H-SNV[Dip]A-OBn) | 6 µM
CC(C)[C@H](NC(=O)[C@H](CC(N)=O)NC(=O)[C@@H](N)CO)C(=O)N[C@@H](Cc1ccc2ccccc2c1)C(=O)N[C@@H](C)C(=O)OCc1ccccc1 (H-SNV[2Nal]A-OBn) | 12 µM
CSCC[C@H](NC(=O)[C@H](CC(N)=O)NC(=O)[C@@H](N)CO)C(=O)N[C@@H](Cc1ccccc1)C(=O)N[C@@H](C)C(=O)OCc1ccccc1 (H-SNMFA-OBn) | 30 µM
CC(C)[C@H](NC(=O)[C@H](CC(N)=O)NC(=O)[C@@H](N)CO)C(=O)N[C@@H](Cc1cc(I)c(O)c(I)c1)C(=O)N[C@@H](C)C(=O)OCc1ccccc1 (H-SNV[Tyr(3,5-I2)]A-OBn) | 7 µM
CC(C)[C@H](NC(=O)[C@H](CC(N)=O)NC(=O)[C@H](CO)NC(=O)[C@@H](NC(=O)[C@H](C)N)[C@@H](C)O)C(=O)N[C@@H](Cc1ccccc1)C(=O)N[C@@H](C)C(=O)OCc1ccccc1 (H-ATSNVFA-OBn) | 31 µM
CC(C)[C@H](NC(=O)[C@H](CC(N)=O)NC(=O)[C@H](CO)NC(=O)[C@@H](NC(=O)[C@H](C)NC(=O)[C@@H](N)CCCNC(=N)N)[C@@H](C)O)C(=O)N[C@@H](Cc1ccccc1)C(=O)N[C@@H](C)C(=O)OCc1ccccc1 (H-RATSNVFA-OBn) | 38 µM
CC(C)[C@H](NC(=O)[C@H](CC(N)=O)NC(=O)[C@@H](N)CO)C(=O)N[C@@H](Cc1c[nH]c2ccccc12)C(=O)N[C@@H](C)C(=O)OCc1ccccc1 (H-SNVWA-OBn) | 6 µM

More lines, now with the values ahead:

IC50 | Structure (SMILES)
76 µM | CSCC[C@H](N)C(=O)N[C@@H](CC(N)=O)C(=O)N[C@H](C(=O)N[C@@H](Cc1ccccc1)C(=O)N[C@@H](C)C(=O)OCc1ccccc1)C(C)C (H-MNVFA-OBn)
160 µM | CC(C)[C@H](NC(=O)[C@H](CC(N)=O)NC(=O)[C@@H](N)CO)C(=O)N[C@@H](Cc1ccccc1)C(=O)OCc1ccccc1 (H-SNVF-OBn)
18 µM | CC(C)[C@H](NC(=O)[C@H](CC(N)=O)NC(=O)[C@@H](N)[C@@H](C)O)C(=O)N[C@@H](Cc1ccccc1)C(=O)N[C@@H](C)C(=O)OCc1ccccc1 (H-TNVFA-OBn)
56 µM | CC(C)[C@H](NC(=O)[C@H](CC(N)=O)NC(=O)[C@@H]1C[C@H](O)CN1)C(=O)N[C@@H](Cc1ccccc1)C(=O)N[C@@H](C)C(=O)OCc1ccccc1
12 µM | CC(C)[C@@H](NC(=O)[C@@H](CC(N)=O)NC(=O)[C@H](N)CO)C(=O)N[C@H](Cc1ccccc1)C(=O)N[C@H](C)C(=O)OCc1ccccc1
5 µM | CC(C)[C@H](NC(=O)[C@H](CC(N)=O)NC(=O)[C@H](N)CO)C(=O)N[C@@H](Cc1ccccc1)C(=O)N[C@@H](C)C(=O)OCc1ccccc1
8 µM | CC(C)[C@H](NC(=O)[C@H](CC(N)=O)NC(=O)[C@@H](N)CS)C(=O)N[C@@H](Cc1ccccc1)C(=O)N[C@@H](C)C(=O)OCc1ccccc1 (H-CNVFA-OBn)
3 µM | CC(C)C[C@H](NC(=O)[C@H](CC(N)=O)NC(=O)[C@@H](N)CO)C(=O)N[C@@H](Cc1ccccc1)C(=O)N[C@@H](C)C(=O)OCc1ccccc1 (H-SNLFA-OBn)
15 µM | CC(C)[C@H](NC(=O)[C@H](CC(N)=O)NC(=O)[C@@H](N)CO)C(=O)N[C@@H](Cc1ccccc1)C(=O)N[C@@H](C)C(=O)NCc1ccccc1 (H-SNVFA-NHBn)
19 µM | CC(C)[C@H](NC(=O)[C@H](CC(N)=O)NC(=O)[C@@H](N)CO)C(=O)N[C@@H](Cc1ccccc1)C(=O)N[C@@H](C)C(=O)OCCCCc1ccccc1 (H-SNVFA-X3)
15 µM | CC(C)[C@H](NC(=O)[C@H](CC(N)=O)NC(=O)[C@@H](N)CO)C(=O)N[C@@H](Cc1ccccc1)C(=O)N[C@@H](C)C(=O)OCCc1ccccc1 (H-SNVFA-OCH2CH2Ph)
200 µM | CC(C)[C@H](NC(=O)[C@H](CC(N)=O)NC(=O)[C@@H]1CCCN1)C(=O)N[C@@H](Cc1ccccc1)C(=O)N[C@@H](C)C(=O)OCc1ccccc1 (H-PNVFA-OBn)
350 µM | CC(C)[C@H](NC(=O)[C@H](CC(N)=O)NC(=O)C(C)(N)CO)C(=O)N[C@@H](Cc1ccccc1)C(=O)N[C@@H](C)C(=O)OCc1ccccc1 (stereo partly drawn) (H-[ξαMeS]NVFA-OBn)
15 µM | CC(C)[C@H](NC(=O)[C@H](CC(N)=O)NC(=O)[C@H](CO)NC(=O)[C@@H](N)[C@@H](C)O)C(=O)N[C@@H](Cc1ccccc1)C(=O)N[C@@H](C)C(=O)OCc1ccccc1 (H-TSNVFA-OBn)
43 µM | CC(C)[C@H](NC(=O)[C@H](CC(N)=O)NC(=O)[C@@H](N)CO)C(=O)N[C@@H](Cc1ccccc1)C(=O)N[C@@H](CO)C(=O)OCc1ccccc1 (H-SNVFS-OBn)

Target: Myosin light chain kinase, smooth muscle (Gallus gallus) (UniProt P11799)
Sequence (P11799 whole entry): as above
Assay: Inhibition of native form of myosin light chain kinase at from chicken gizzard 100 uM
Outline: as §1

inhibition | Structure (SMILES)
0% | CC(C)[C@H](NC(=O)[C@@H](CC(N)=O)NC(=O)[C@@H](N)CO)C(=O)N[C@@H](Cc1ccccc1)C(=O)N[C@@H](C)C(=O)OCc1ccccc1
0% | CC(C)[C@H](NC(=O)[C@H](CC(=O)O)NC(=O)[C@@H](N)CO)C(=O)N[C@@H](Cc1ccccc1)C(=O)N[C@@H](C)C(=O)OCc1ccccc1 (H-SDVFA-OBn)
37% | CC(C)[C@H](NC(=O)[C@H](CC(N)=O)NC(=O)CN)C(=O)N[C@@H](Cc1ccccc1)C(=O)N[C@@H](C)C(=O)OCc1ccccc1 (H-GNVFA-OBn)
0% | CC(C)[C@H](NC(=O)[C@H](Cc1c[nH]cn1)NC(=O)[C@@H](N)CO)C(=O)N[C@@H](Cc1ccccc1)C(=O)N[C@@H](C)C(=O)OCc1ccccc1 (H-SHVFA-OBn)

From ChEMBL document CHEMBL1124728, “Small peptide inhibitors of smooth muscle myosin light chain kinase” (J Med Chem, 1990)
